Assay results taken from ChEMBL document CHEMBL3853281, “Pregnane-10,2-carbolactones from a Hawaiian Marine Sponge in the Genus Myrmekioderma” (J Nat Prod, 2016).

What was measured:
[1] = molecular target: T1, Nuclear receptor subfamily 1 group I member 2 (Homo sapiens, UniProt O75469); assay: Activation of human PXR expressed in human DPX2 cells assessed as induction of CYP3A4 gene expression at 4 uM measured after 24 hrs by luciferase reporter gene assay relative to rifampicin; type: cell-based; settings: dpx2, 24 h
T1 sequence (O75469 whole entry): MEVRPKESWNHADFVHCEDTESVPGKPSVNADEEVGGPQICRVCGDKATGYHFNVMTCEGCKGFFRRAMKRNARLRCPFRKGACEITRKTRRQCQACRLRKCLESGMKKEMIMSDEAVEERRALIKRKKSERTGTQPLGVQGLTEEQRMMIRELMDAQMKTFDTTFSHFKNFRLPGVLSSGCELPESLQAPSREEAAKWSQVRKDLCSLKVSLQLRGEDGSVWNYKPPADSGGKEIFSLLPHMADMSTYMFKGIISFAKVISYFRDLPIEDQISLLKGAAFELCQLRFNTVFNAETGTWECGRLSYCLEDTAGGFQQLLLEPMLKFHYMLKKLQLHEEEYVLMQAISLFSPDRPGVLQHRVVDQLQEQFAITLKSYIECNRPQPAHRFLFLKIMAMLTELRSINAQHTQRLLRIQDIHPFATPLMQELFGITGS
How it was run: (§1)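 PXR reporter run in stable DPX2 cells expressing human PXR with a luciferase reporter linked to two human CYP3A4 promoters. Compound (six concentrations, duplicate wells) was added 24 h after seeding, with a further 24 h incubation. Viability was read first, then luciferase in the same wells. Rifampicin was the reference at seven concentrations; activation is given as % of rifampicin response, with rifampicin at 10 μM.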

[2] = molecular target: T1, Nuclear receptor subfamily 1 group I member 2; assay: Activation of human PXR expressed in human DPX2 cells assessed as induction of CYP3A4 gene expression at 10 uM measured after 24 hrs by luciferase reporter gene assay relative to rifampicin; type: cell-based; settings: dpx2, 24 h; how it was run: as §1
[3] = molecular target: T1, Nuclear receptor subfamily 1 group I member 2; assay: Activation of human PXR expressed in human DPX2 cells assessed as induction of CYP3A4 gene expression at 0.4 uM measured after 24 hrs by luciferase reporter gene assay relative to rifampicin; type: cell-based; settings: dpx2, 24 h; how it was run: as §1
[4] = molecular target: T2, PXR (NR1I2); CYP3A4 gene expression (Homo sapiens, UniProt O75469); assay: Activation of human PXR expressed in human DPX2 cells assessed as induction of CYP3A4 gene expression at 10 uM measured after 24 hrs by luciferase reporter gene assay relative to control; type: cell-based; settings: DPX2 cells expressing human PXR, read-out: FC
T2 sequence (O75469 whole entry): T1 sequence (O75469 whole entry)
How it was run: (§2)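 DPX2 cells stably carrying human PXR (NR1I2) and a luciferase reporter under two human CYP3A4 promoters. Cells were seeded, treated 24 h later with six compound concentrations in duplicate wells, then incubated 24 h more. Viable cells were counted by a fluorescent cytotoxicity read in the same wells, then luciferase (ONE-Glo) was read. Fold activation is relative to DMSO vehicle-treated cells.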

[5] = molecular target: T2, PXR (NR1I2); CYP3A4 gene expression; assay: Activation of human PXR expressed in human DPX2 cells assessed as induction of CYP3A4 gene expression at 0.4 uM measured after 24 hrs by luciferase reporter gene assay relative to control; type: cell-based; settings: DPX2 cells expressing human PXR, read-out: FC; how it was run: as §2
[6] = molecular target: T1, Nuclear receptor subfamily 1 group I member 2; assay: Activation of human PXR expressed in human DPX2 cells assessed as induction of CYP3A4 gene expression at 1 uM measured after 24 hrs by luciferase reporter gene assay relative to rifampicin; type: cell-based; settings: dpx2, 24 h; how it was run: as §1
[7] = molecular target: T2, PXR (NR1I2); CYP3A4 gene expression; assay: Activation of human PXR expressed in human DPX2 cells assessed as induction of CYP3A4 gene expression at 1 uM measured after 24 hrs by luciferase reporter gene assay relative to control; type: cell-based; settings: DPX2 cells expressing human PXR, read-out: FC; how it was run: as §2
[8] = molecular target: T2, PXR (NR1I2); CYP3A4 gene expression; assay: Activation of human PXR expressed in human DPX2 cells assessed as induction of CYP3A4 gene expression at 40 uM measured after 24 hrs by luciferase reporter gene assay relative to control; type: cell-based; settings: DPX2 cells expressing human PXR, read-out: FC; how it was run: as §2
[9] = molecular target: T1, Nuclear receptor subfamily 1 group I member 2; assay: Activation of human PXR expressed in human DPX2 cells assessed as induction of CYP3A4 gene expression at 40 uM measured after 24 hrs by luciferase reporter gene assay relative to rifampicin; type: cell-based; settings: dpx2, 24 h; how it was run: as §1
[10] = molecular target: T2, PXR (NR1I2); CYP3A4 gene expression; assay: Activation of human PXR expressed in human DPX2 cells assessed as induction of CYP3A4 gene expression at 0.1 uM measured after 24 hrs by luciferase reporter gene assay relative to control; type: cell-based; settings: DPX2 cells expressing human PXR, read-out: FC; how it was run: as §2
[11] = molecular target: T1, Nuclear receptor subfamily 1 group I member 2; assay: Activation of human PXR expressed in human DPX2 cells assessed as induction of CYP3A4 gene expression at 0.1 uM measured after 24 hrs by luciferase reporter gene assay relative to rifampicin; type: cell-based; settings: dpx2, 24 h; how it was run: as §1
[12] = molecular target: T2, PXR (NR1I2); CYP3A4 gene expression; assay: Activation of human PXR expressed in human DPX2 cells assessed as induction of CYP3A4 gene expression at 4 uM measured after 24 hrs by luciferase reporter gene assay relative to control; type: cell-based; settings: DPX2 cells expressing human PXR, read-out: FC; how it was run: as §2
Beta-secretase 1 = Beta-secretase 1 (Homo sapiens, UniProt P56817); assay: Inhibition of BACE1 (unknown origin) assessed as cleavage of amyloid precursor protein by beta-galactosidase enzyme complementation assay
Chain of Beta-secretase 1 (P56817 whole entry): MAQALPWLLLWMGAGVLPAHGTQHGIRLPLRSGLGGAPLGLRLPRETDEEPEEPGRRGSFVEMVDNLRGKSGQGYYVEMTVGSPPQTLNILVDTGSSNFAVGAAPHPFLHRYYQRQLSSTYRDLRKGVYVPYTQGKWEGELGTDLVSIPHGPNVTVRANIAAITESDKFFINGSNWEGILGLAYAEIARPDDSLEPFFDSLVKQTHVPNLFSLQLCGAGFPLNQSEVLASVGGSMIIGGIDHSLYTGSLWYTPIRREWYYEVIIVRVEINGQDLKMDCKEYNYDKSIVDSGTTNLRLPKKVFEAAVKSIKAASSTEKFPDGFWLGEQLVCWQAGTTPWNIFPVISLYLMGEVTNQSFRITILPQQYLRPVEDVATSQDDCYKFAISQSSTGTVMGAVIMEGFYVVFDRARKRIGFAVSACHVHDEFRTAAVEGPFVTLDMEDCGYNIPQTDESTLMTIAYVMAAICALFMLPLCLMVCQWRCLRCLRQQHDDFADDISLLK

SMILES | Activity [1] | Activity [2] | Activity [3] | fold induction at 24 h, 10 µM [4] | fold induction at 24 h, 0.4 µM [5] | Activity [6] | fold induction at 24 h, 1 µM [7] | fold induction at 24 h, 40 µM [8] | Activity [9] | fold induction at 24 h, 0.1 µM [10] | Activity [11] | fold induction at 24 h, 4 µM [12] | IC50 (Beta-secretase 1)
C/C=C1\CC[C@H]2[C@@H]3CC=C4[C@@H](O)[C@@H](O)[C@@H]5C[C@]4(C(=O)O5)[C@H]3CC[C@]12C | 2% | 6% | 4% | 1.6 | 1.4 | 2% | 1.2 | 3.7 | 28% | 1.3 | 3% | 1.2 | 
CC[C@]1(C)CCC2=C1CC[C@H]1[C@H]2C[C@@H](Cl)C2=C[C@@H](O)[C@@H]3C[C@@]21C(=O)O3 |  |  |  |  |  |  |  |  |  |  |  |  | 82 µM
